From ChEMBL document CHEMBL1811853, “Design and evaluation of 3-aminopyrazolopyridinone kinase inhibitors inspired by the natural product indirubin” (Bioorg Med Chem, 2011)
Values after ≈ are worked out from the molar mass of the structure shown.

Assay: Aqueous solubility of the compound by HPLC analysis
Assay type: physicochemical
Conditions: water
Method in brief: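 Solubility determined by HPLC measurement of the concentration in saturated aqueous solutions of the compounds.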

solubility [µg/mL] | Structure (SMILES)
< 1 | O=C1Nc2ccccc2/C1=C1/Nc2ccccc2C1=O [INDIRUBIN]
1430 (≈ 4610 µM) | Nc1c2c(=O)[nH]c(C3CCNCC3)cc2nn1-c1ccccc1
2 (≈ 7.86 µM) | Cc1[nH]c(=O)c2c(N)nn(C)c2c1-c1ccccc1
24 (≈ 106 µM) | Nc1n[nH]c2cc(-c3ccccc3)[nH]c(=O)c12

Structure (SMILES) | solubility [µg/mL]
Cn1nc(N)c2c(=O)[nH]c(C3CCNCC3)cc21 | > 15000
Nc1n[nH]c2cc(C3CCNCC3)[nH]c(=O)c12 | 2340 (≈ 10000 µM)
